Drawing on ChEMBL document CHEMBL1143691, “Unusual naphthoquinone derivatives from the twigs of Avicennia marina” (2007), this text covers MIC, GI50 and CC50 for nine compounds.

In brackets after ≈: the same amount, converted by molar mass.

Common to all, as to format: functional
One experiment concerns Staphylococcus aureus. Kind of experiment: Antimicrobial activity against methicillin-resistant Staphylococcus aureus 134/93 by micro-broth dilution method. The procedure, abridged:
(§1)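 MIC determined by microbroth dilution following NCCLS (National Committee for Clinical Laboratory Standards) guidelines. Each value is the mean of three independent experiments.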
On the technique in general: In broth dilution the organism is exposed to a series of concentrations in liquid medium.

The subject of another experiment is Mycolicibacterium vaccae. As to the kind of experiment: Antimicrobial activity against Mycobacterium vaccae IMET 10670 by microbroth dilution method. The procedure, abridged: (§2)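 MIC by microbroth dilution following National Committee for Clinical Laboratory Standards guidelines; values are the mean of three independent experiments. Ciprofloxacin served as the antibacterial reference and amphotericin B as the antifungal reference.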

For experiment [1], the system named is Mycolicibacterium fortuitum. Kind of experiment: Antimicrobial activity against Mycobacterium fortuitum B by micro-broth dilution method. The procedure, abridged: as §2
In the next experiment the test system is Mycolicibacterium aurum. As to the kind of experiment: Antimicrobial activity against Mycobacterium aurum SB 66 by micro-broth dilution method. The procedure, abridged: as §2
The subject of another experiment is Enterococcus faecalis. As to the kind of experiment: Antimicrobial activity against vancomycin-resistant Enterococcus faecalis 1528 by micro-broth dilution method. The procedure, abridged:
as §1

The subject of experiment [2] is Mycolicibacterium smegmatis. Kind of experiment: Antimicrobial activity against Mycobacterium smegmatis SG 987 by microbroth dilution method. The essentials: as §2
The subject of another experiment is Candida albicans. Kind of experiment: Antimicrobial activity against Candida albicans BMSY 212 by micro-broth dilution method. The procedure, abridged:
as §2

A further experiment has as its system L929. As to the kind of experiment: Antiproliferative activity against mouse L929 cells.
Another experiment concerns HeLa. As to the kind of experiment: Cytotoxicity against human HeLa cells. The procedure, abridged:
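Cytotoxicity in HeLa human cervix carcinoma cells (DSM ACC 57). Reported as CC50, the concentration that kills 50% of treated cells.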

For another experiment, the system named is K562. Kind of experiment: Antiproliferative activity against human K562 cells.

Usually MIC stands for the lowest concentration found to suppress growth. A higher MIC goes with a less susceptible organism. For the compound `O=C(O)c1cn(C2CC2)c2cc(N3CCNCC3)c(F)cc2c1=O` [CIPROFLOXACIN], the MIC with Staphylococcus aureus is 12.5 µg/mL (≈ 37.7 µM); with Mycolicibacterium vaccae it was 0.2 µg/mL (≈ 0.604 µM); in experiment [1], 0.2 µg/mL (≈ 0.604 µM); in the experiment with Mycolicibacterium aurum, less than 0.05 µg/mL; in the experiment with Enterococcus faecalis, 0.8 µg/mL (≈ 2.41 µM); in experiment [2], 0.4 µg/mL (≈ 1.21 µM).
Take `C[C@@H]1[C@H](O)[C@@H](C)/C=C/C=C/C=C/C=C/C=C/C=C/C=C/[C@H](O[C@@H]2O[C@H](C)[C@@H](O)[C@H](N)[C@@H]2O)C[C@@H]2O[C@](O)(C[C@@H](O)C[C@@H](O)[C@H](O)CC[C@@H](O)C[C@@H](O)CC(=O)O[C@H]1C)C[C@H](O)[C@H]2C(=O)O` [AMPHOTERICIN B]: the MIC against Candida albicans was less than 0.05 µg/mL.
In general, GI50 refers to the concentration that inhibits growth by half. The CC50 is the concentration that lowers cell viability or growth by half. For `CC(=O)O[C@H]1C(=O)[C@@]2(C)[C@H]([C@H](OC(=O)c3ccccc3)[C@]3(O)C[C@H](OC(=O)[C@H](O)[C@@H](NC(=O)c4ccccc4)c4ccccc4)C(C)=C1C3(C)C)[C@]1(OC(C)=O)CO[C@@H]1C[C@@H]2O` [PACLITAXEL], the GI50 in the experiment with L929 was determined as 0.1 µg/mL (≈ 0.117 µM); in the experiment with K562 it was 0.01 µg/mL (≈ 0.0117 µM). The midpoint of cytotoxicity in the experiment on HeLa, the CC50, lay at 0.01 µg/mL (≈ 0.0117 µM).
Regarding `COc1c2c(c(OC)c3ccccc13)O[C@H](C(C)(C)O)C2` [AVICENOL C], the GI50 with L929 and in the experiment on K562 was more than 10 µg/mL each time. In the experiment with HeLa, the CC50 is more than 10 µg/mL.
Consider `CC(C)(O)[C@H]1OC2=C(C(=O)c3ccccc3C2=O)[C@@H]1O` [AVICEQUINONE A], for which the MIC in the experiment on Staphylococcus aureus is 6.25 µg/mL (≈ 22.8 µM); with Mycolicibacterium vaccae, 12.5 µg/mL (≈ 45.6 µM); in [1] it was 12.5 µg/mL (≈ 45.6 µM); against Mycolicibacterium aurum, 12.5 µg/mL (≈ 45.6 µM); in the experiment on Enterococcus faecalis, 50 µg/mL (≈ 182 µM); against Candida albicans, 12.5 µg/mL (≈ 45.6 µM). This compound registered an MIC in experiment [2] of 12.5 µg/mL (≈ 45.6 µM).
As to `COc1c2c(c(OC)c3ccccc13)[C@H](O)[C@@H](C(C)(C)O)O2` [AVICENOL A], the GI50 in the experiment on L929 and in the experiment on K562 was more than 10 µg/mL each time. Also, the CC50 with HeLa is more than 10 µg/mL.
`COC(=O)c1ccccc1/C(OC)=C1/C[C@@H](C(C)(C)O)OC1=O` [AVICENNONE A]: the GI50 in the experiment on L929 and in the experiment with K562 was more than 10 µg/mL in each case. The CC50 in the experiment on HeLa is more than 10 µg/mL.
As for `CC(C)(O)[C@@H]1CC2=C(O1)C(=O)c1ccccc1C2=O` [STENOCARPOQUINONE B], the minimum inhibitory concentration (MIC) against Staphylococcus aureus came to 12.5 µg/mL (≈ 48.4 µM); against Mycolicibacterium vaccae it was 6.25 µg/mL (≈ 24.2 µM); in experiment [1] it was 25 µg/mL (≈ 96.8 µM); against Mycolicibacterium aurum, 12.5 µg/mL (≈ 48.4 µM); with Enterococcus faecalis, 25 µg/mL (≈ 96.8 µM); in the experiment on Candida albicans, 12.5 µg/mL (≈ 48.4 µM). Moreover, the MIC in experiment [2] is 12.5 µg/mL (≈ 48.4 µM). The GI50 in the experiment on L929 is 1.2 µg/mL (≈ 4.65 µM); in the experiment on K562 it was 0.2 µg/mL (≈ 0.774 µM). Half-maximal cytotoxicity in the experiment on HeLa (CC50) was put at 4.3 µg/mL (≈ 16.6 µM).
For `CC(C)(O)c1cc2c(o1)C(=O)c1ccccc1C2=O` [AVICEQUINONE C], the MIC amounted to 6.25 µg/mL (≈ 24.4 µM) against Staphylococcus aureus; 6.25 µg/mL (≈ 24.4 µM) against Mycolicibacterium vaccae; 12.5 µg/mL (≈ 48.8 µM) in [1]; 6.25 µg/mL (≈ 24.4 µM) in the experiment on Mycolicibacterium aurum; 50 µg/mL (≈ 195 µM) with Enterococcus faecalis; 12.5 µg/mL (≈ 48.8 µM) with Candida albicans. In experiment [2], this compound showed an MIC of 6.25 µg/mL (≈ 24.4 µM). Moreover, the concentration for 50% growth inhibition (GI50) in the experiment with L929 was 0.8 µg/mL (≈ 3.12 µM); with K562 it was 1.1 µg/mL (≈ 4.29 µM). The midpoint of cytotoxicity with HeLa, the CC50, lay at 3.2 µg/mL (≈ 12.5 µM).
